Assay results: ChEMBL document CHEMBL4007484, “Pharmacokinetic optimitzation of CCG-203971: Novel inhibitors of the Rho/MRTF/SRF transcriptional pathway as potential antifibrotic therapeutics for systemic scleroderma” (Bioorg Med Chem Lett, 2017)

What was measured:
[1] = Inhibition of Rho/MRTF/SRF pathway (unknown origin) expressed in HEK293T cells assessed as reduction in Galpha12-stimulated MRTF-selective SRE.L promoter-driven luciferase activity after overnight incubation by luminescence assay; type: cell-based, Homo sapiens
Method in brief: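 Signal was stimulated with Gα12 and luciferase activity was read. IC50 in μM is the mean of n ≥ 3.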

Liver [2] = assay: Half life in CD-1 mouse liver microsomes at 1 uM in presence of NADPH by LC-MS/MS analysis; type: ADME, microsome
Method in brief: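 Half-life measured by incubation in mouse liver microsomes.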

Homo sapiens = species: Homo sapiens; assay: Inhibition of Rho/MRTF/SRF pathway in human primary dermal fibroblasts assessed as inhibition of TGF-beta-stimulated ACTA2 gene expression by measuring ACTA2 mRNA level at 10 uM after 24 hrs by qRT-PCR method relative to control; parameters: scale not given: the % may be the effect or the level left
Method in brief: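 Primary human dermal fibroblasts stimulated with TGF-β and treated with compound at 10 μM for 24 h. ACTA2 mRNA was measured by qPCR and expressed as percent of control, mean of n=3.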

[3] = AUC (0 to 7 hrs) in CD-1 mouse at 10 mg/kg, ip administered as single dose by LC-MS/MS analysis; type: ADME, organism-based; parameters: dose 10 mg/kg, time < 7 hr, route intraperitoneal; conditions: in vivo
Method in brief: (§1)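 Mice dosed once, by intraperitoneal injection at 10 mg/kg or by oral gavage at 20 mg/kg. AUC is estimated from the plasma concentration curve over 0–7 h and is expressed as hr.ng/mL.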

[4] = Plasma concentration in CD-1 mouse at 10 mg/kg, ip or 20 mg/kg, po administered via gavage as single dose measured at 7 hrs post dose by LC-MS/MS analysis; type: ADME, organism-based
Method in brief: (§2)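 Plasma concentration in μM after a single dose in mice (IP 10 mg/kg or PO gavage 20 mg/kg), sampled at 0.5 h and at 7 h post-dose.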

[5] = Thermodynamic aqueous solubility of the compound in water by nitrogen detection method; type: physicochemical; conditions: buffer
Method in brief: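 Thermodynamic solubility in water, reported in μg/mL.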

[6] = AUC (0 to 7 hrs) in CD-1 mouse at 20 mg/kg, po administered via gavage as single dose by LC-MS/MS analysis; type: ADME, organism-based; parameters: time < 7 hr, dose 20 mg/kg, route oral; conditions: in vivo; method in brief: as §1
[7] = Plasma concentration in CD-1 mouse at 10 mg/kg, ip or 20 mg/kg, po administered via gavage as single dose measured at 0.5 hrs post dose by LC-MS/MS analysis; type: ADME, organism-based; method in brief: as §2
Liver [8] = assay: Drug level in CD-1 mouse liver microsomes treated with CCG-222740 at 20 uM after 3 mins in presence of NADPH by LC-MS/MS analysis; type: ADME, microsome; conditions: 0.05 h
Mus musculus [9] = assay: Antifibrotic activity in C57BL/6 mouse bleomycin-induced dermal fibrosis model assessed as inhibition of dermal thickness at 50 mg/kg, po qd for 2 weeks by Masson's trichrome staining based microscopic method relative to control; type: functional; conditions: C57BL/6, po, 336 h
Method in brief: (§3)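 Three groups of mice (n=8) dosed daily for 14 days. The groups were: intracutaneous PBS; intracutaneous bleomycin plus vehicle by oral gavage; intracutaneous bleomycin plus test compound at 50 mg/kg by oral gavage. Read-outs were dermal thickness and skin hydroxyproline content. Each is given as the reduction of the bleomycin-induced increase.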

Mus musculus [10] = assay: Antifibrotic activity in C57BL/6 mouse bleomycin-induced dermal fibrosis model assessed as inhibition ofhydroxyproline content at 50 mg/kg, po qd for 2 weeks relative to control; type: functional; conditions: C57BL/6, po, 336 h; method in brief: as §3
Liver [11] = assay: Drug metabolism in CD-1 mouse liver microsomes assessed as oxidative metabolism at 20 uM after 3 mins in presence of NADPH by LC-MS/MS analysis; type: ADME, microsome; conditions: 0.05 h
Liver [12] = assay: Drug metabolism in CD-1 mouse liver microsomes assessed as 5,5-difluoro-1-(3-(furan-2-yl)benzoyl)piperidine-3-carboxylic acid formation at 20 uM after 3 mins in presence of NADPH by LC-MS/MS analysis; type: ADME, microsome; conditions: 0.05 h

Row | SMILES | IC50 [1] [nM] | t1/2 (Liver [2]) [min] | further results
1 | O=C(Nc1ccc(Cl)cc1)C1CCCN(C(=O)c2csc(-c3ccco3)n2)C1 (configuration not stated) | 6200 |  | 
2 | C=C1CC(C(=O)Nc2ccc(Cl)cc2)CN(C(=O)c2cccc(-c3ccco3)c2)C1 (configuration not stated) | 98 | 1.4 | Activity (Homo sapiens): 9.5%
3 | CC1(C(=O)Nc2ccc(Cl)cc2)CCCN(C(=O)c2cccc(-c3ccco3)c2)C1 (configuration not stated) | 550 | 0.84 | 
4 | O=C(Nc1ccc(Cl)cc1)C1CCCN(C(=O)c2cc(-c3ccco3)[nH]n2)C1 (configuration not stated) | 5300 |  | 
5 | O=C(Nc1ccc(Cl)cc1)C1CN(C(=O)c2cc(F)cc(-c3ccncc3)c2)CC(F)(F)C1 (configuration not stated) | 530 | 6.9 | AUC(0-t) at 7 h [3]: 26700 ng·h/mL; concentration at 7 h [4]: 1.3 µM; Therm_solubility [5]: 9.8 µg/mL; Activity (Homo sapiens): 14%; AUC(0-t) at 7 h [6]: 36400 ng·h/mL; concentration at 0.5 h [7]: 13.2 µM
6 | O=C(Nc1ccc(Cl)cc1)C1CCCN(C(=O)c2cncc(-c3ccco3)c2)C1 (configuration not stated) | 2900 | < 3 | 
7 | O=C(Nc1ccc(Cl)cc1)C1CN(C(=O)c2cccc(-c3cccnc3)c2)CC(F)(F)C1 (configuration not stated) | 900 | < 3 | 
8 | O=C(Nc1ccc(Cl)cc1)C1CN(C(=O)c2cncc(-c3ccncc3)c2)CC(F)(F)C1 (configuration not stated) | 1200 | 7.7 | Therm_solubility [5]: 62 µg/mL; Activity (Homo sapiens): 190%
9 | CC(=O)N1CCN(C(=O)c2cccc(-c3ccco3)c2)CC1C(=O)Nc1ccc(Cl)cc1 (configuration not stated) | 21000 |  | 
10 | COC(=O)N1CCN(C(=O)c2cccc(-c3ccco3)c2)CC1C(=O)Nc1ccc(Cl)cc1 (configuration not stated) | 2700 |  | 
11 | O=C(O)C1CN(C(=O)c2cccc(-c3ccco3)c2)CC(F)(F)C1 (configuration not stated) |  |  | Drug metabolism (Liver [8]): Metabolite_Detected
12 | O=C(Nc1ccc(Cl)cc1)C1CN(C(=O)c2cccc(-c3cn[nH]c3)c2)CC(F)(F)C1 (configuration not stated) | 4500 | 13 | 
13 | O=C(Nc1ccc(Cl)cc1)C1CN(C(=O)c2cccc(-c3ccco3)c2)CCO1 (configuration not stated) | 3100 |  | 
14 | CN(C)C1CC(C(=O)Nc2ccc(Cl)cc2)CN(C(=O)c2cccc(-c3ccco3)c2)C1 (configuration not stated) | 5800 | 3.3 | 
15 | O=C(Nc1ccc(Cl)cc1)C1CCCN(C(=O)c2cc(-c3ccco3)ncn2)C1 (configuration not stated) | 15300 |  | 
16 | Cn1cncc1-c1cccc(C(=O)N2CC(C(=O)Nc3ccc(Cl)cc3)CC(F)(F)C2)c1 (configuration not stated) | 370 | 16 | Therm_solubility [5]: 14.9 µg/mL; Activity (Homo sapiens): 110%
17 | O=C(Nc1ccc(Cl)cc1)C1CCCN(C(=O)c2cccc(-c3ccco3)c2)C1 (configuration not stated) | 640 | 1.6 | AUC(0-t) at 7 h [3]: 1200 ng·h/mL; Drug metabolism (Liver [11]): Metabolite_Detected; Therm_solubility [5]: 13.4 µg/mL; Activity (Homo sapiens): 37%
18 | O=C(Nc1ccc(Cl)cc1)C1CN(C(=O)c2cccc(-c3ccco3)c2)CC(F)(F)C1 (configuration not stated) | 600 | 4.9 | AUC(0-t) at 7 h [3]: 9200 ng·h/mL; Therm_solubility [5]: 2.3 µg/mL; Activity (Homo sapiens): 9.3%; Drug metabolism (Liver [12]): Metabolite_Detected
19 | CN(C(=O)C1CCCN(C(=O)c2cccc(-c3ccco3)c2)C1)c1ccc(Cl)cc1 (configuration not stated) | 8600 |  | 
20 | O=C(Nc1ccc(Cl)cc1)C1CCCN(C(=O)c2cccc(-n3ccnc3)c2)C1 (configuration not stated) | 5200 |  | 
21 | O=C(Nc1ccc(Cl)cc1)C1CCCN(C(=O)c2cccc(-n3cccn3)c2)C1 (configuration not stated) | 2900 | 1.7 | 

Further compounds by falling IC50 [1], results first:

Row | IC50 [1] [nM] | t1/2 (Liver [2]) [min] | SMILES | further results
22 | 7100 | 2.5 | O=C(Nc1ccc(Cl)cc1)C1CN(C(=O)c2cc(-c3ccco3)ccn2)CC(F)(F)C1 (configuration not stated) | 
23 | 6800 |  | O=C(Nc1ccc(Cl)cc1)C1CCCN(C(=O)c2cc(-c3ccco3)on2)C1 (configuration not stated) | 
24 | 5800 |  | O=C(Nc1ccc(Cl)cc1)C1CCCN(C(=O)c2cnc(-c3ccco3)s2)C1 (configuration not stated) | 
25 | 5500 |  | O=C(Nc1ccc(Cl)cc1)C1CN(C(=O)c2cccc(-c3ncc[nH]3)c2)CC(F)(F)C1 (configuration not stated) | 
26 | 5000 |  | CC(=O)NC1CC(C(=O)Nc2ccc(Cl)cc2)CN(C(=O)c2cccc(-c3ccco3)c2)C1 (configuration not stated) | 
27 | 5000 |  | COC(=O)NC1CC(C(=O)Nc2ccc(Cl)cc2)CN(C(=O)c2cccc(-c3ccco3)c2)C1 (configuration not stated) | 
28 | 4900 |  | O=C(NC1CCCN(C(=O)c2cccc(-c3ccco3)c2)C1)c1ccc(Cl)cc1 (configuration not stated) | 
29 | 3900 |  | O=C1CC(C(=O)Nc2ccc(Cl)cc2)CN(C(=O)c2cccc(-c3ccco3)c2)C1 (configuration not stated) | 
30 | 3500 | 3 | O=C(Nc1ccc(Cl)cc1)C1CN(C(=O)c2cncc(-c3ccco3)c2)CC(F)(F)C1 (configuration not stated) | 
31 | 3200 |  | O=C(Nc1ccc(Cl)cc1)C1CN(C(=O)c2cccc(-c3cncnc3)c2)CC(F)(F)C1 (configuration not stated) | 
32 | 3000 | 5.6 | O=C(Nc1ccc(Cl)cc1)C1CCCN(C(=O)c2cccc(-c3cn[nH]c3)c2)C1 (configuration not stated) | Activity (Homo sapiens): 73%
33 | 3000 | 11.9 | O=C(Nc1ccc(Cl)cc1)C1CN(C(=O)c2cccc(-c3ncccn3)c2)CC(F)(F)C1 (configuration not stated) | Therm_solubility [5]: 75.4 µg/mL; Activity (Homo sapiens): 65%
34 | 1900 | < 3 | O=C(Nc1ccc(Cl)cc1)C1CCCN(C(=O)c2cc(-c3ccco3)ccn2)C1 (configuration not stated) | 
35 | 1000 | 9.5 | O=C(Nc1ccc(Cl)cc1)C1CN(C(=O)c2cccc(-c3ccccn3)c2)CC(F)(F)C1 (configuration not stated) | Therm_solubility [5]: 3.9 µg/mL; Activity (Homo sapiens): 37%
36 | 920 | 3.4 | O=C(Nc1ccc(Cl)cc1)C1CCCN(C(=O)c2cccc(-c3cc[nH]n3)c2)C1 (configuration not stated) | 
37 | 810 | 1.8 | O=C(c1cccc(-c2ccco2)c1)N1CCCC(COc2ccc(Cl)cc2)C1 (configuration not stated) | 
38 | 800 | 2.8 | O=C(c1cccc(-c2ccco2)c1)N1CCCC(F)(C(=O)Nc2ccc(Cl)cc2)C1 (configuration not stated) | 
39 | 680 | 4.8 | O=C(Nc1ccc(Cl)cc1)C1CN(C(=O)c2cccc(-n3cccn3)c2)CC(F)(F)C1 (configuration not stated) | Therm_solubility [5]: 23 µg/mL; Activity (Homo sapiens): 140%
40 | 550 | 7.8 | O=C(Nc1ccc(Cl)cc1)C1CN(C(=O)c2cccc(-c3ccncc3)c2)CC(F)(F)C1 (configuration not stated) | inhibition in vivo at 50 mg/kg (Mus musculus [9]): 55%; AUC(0-t) at 7 h [3]: 15300 ng·h/mL; concentration at 7 h [4]: 2.4 µM; Therm_solubility [5]: 23.1 µg/mL; Activity (Homo sapiens): 31%; inhibition in vivo at 50 mg/kg (Mus musculus [10]): 62%; AUC(0-t) at 7 h [6]: 33700 ng·h/mL; concentration at 0.5 h [7]: 14.4 µM
